A short description of data set [1]: In vitro inhibitory activity against platelet phosphodiesterase (PDE). The essentials: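 Human platelet cAMP PDE in 10 mM Tris-HCl pH 7.7, 10 mM MgSO4, 1 µM […]. Compounds dissolved in DMSO, held 10 min in medium before enzyme addition, then 10 min at 30 °C. Five inhibitor concentrations run in triplicate; IC50 read graphically from mean curves.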
In data set [2] the test system is Canis familiaris. Nature of the data set: In vivo inotropic activity in canine model by intravenous administration of 0.316 mg/kg efficacious dose. In kind it is functional, Canis lupus familiaris.
For data set [3], the system named is Canis familiaris. Nature of the data set: In vivo inotropic activity in canine model by intraduodenal administration of 3.16 mg/kg efficacious dose. In kind it is functional, Canis lupus familiaris.
The species entered for the next data set is Homo sapiens. As to the kind of experiment: Inhibition of platelet aggregation. In kind it is functional.
Data set [4] relates to Canis familiaris. Nature of the data set: In vivo inotropic activity in canine model by intraduodenal administration (Inactive). In kind it is functional, organism-based. The conditions noted are these: Canis lupus familiaris.
Data set [5] concerns Canis familiaris. Nature of the data set: In vivo inotropic activity in canine model by intravenous administration (Inactive). In kind it is functional, organism-based. The conditions noted are these: Canis lupus familiaris.
Data set [6] deals with Canis familiaris. Nature of the data set: In vivo inotropic activity in canine model by intraduodenal administration of 1.0 mg/kg efficacious dose. Format: functional, Canis lupus familiaris.
For data set [7], the system named is Canis familiaris. As to the kind of experiment: In vivo inotropic activity in canine model by intravenous administration 1.0 mg/kg efficacious dose. Format: functional, Canis lupus familiaris.
Data set [8] concerns Canis familiaris. As to the kind of experiment: In vivo inotropic activity in canine model by intravenous administration of 0.10 mg/kg efficacious dose. Format: functional, Canis lupus familiaris. To be noted: dose 0.1 mg/kg.
The subject of data set [9] is Canis familiaris. As to the kind of experiment: In vivo inotropic activity in canine model by intraduodenal administration of 0.316 mg/kg efficacious dose. In kind it is functional, Canis lupus familiaris.
Data set [10] relates to Canis familiaris. Nature of the data set: Pharmacokinetic parameter AUC was determined in dog after oral administration of 17b. Format: ADME, organism-based, Canis lupus familiaris. To be noted: in vivo. The essentials:
(§1)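 Six fasted conscious female dogs (9.4–10.5 kg) were each given one oral hard-gelatin capsule, dose equivalent to 15 mg parent drug, with 1 week between doses. Jugular blood was sampled at 0–24 h. Plasma parent drug was measured by HPLC after SCX/C-18 extraction (C-8, 280 nm, limit 5 ng/mL). AUC0–24 h was calculated by trapezoidal rule; values are mean ± SD.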

The test system of data set [11] is Canis familiaris. As to the kind of experiment: Pharmacokinetic parameter AUC was determined in dog after oral administration of 2b. In kind it is ADME, organism-based, Canis lupus familiaris. To be noted: in vivo. The essentials: as §1

Activity calls are given as the source filed them. The rule behind the calls is not given here.

As to `Br.CN(C(=O)CCCOc1ccc2c(c1)CN(CC(=O)Nc1ccccc1)C(N)=N2)C1CCCCC1`, the IC50 came out at 100 nM in data set [1] and 5400 nM in the data set listed under Homo sapiens. For the same compound, the results for the “Max CF response” value in the data set with Canis familiaris [2] and in the data set with Canis familiaris [3] were 64% and 37%, respectively.
Regarding `Br.CN(C(=O)CCCOc1ccc2c(c1)CN(CC(=O)OC(C)(C)C)C(N)=N2)C1CCCCC1`, the “Max CF response” value in the data set with Canis familiaris [4] and in the data set on Canis familiaris [5] was “inactive” throughout. In addition, the IC50 in [1] was 430 nM; in the data set listed under Homo sapiens, 4300 nM.
Take `Br.CC(OC(=O)CN1Cc2cc(OCCCC(=O)N(C)C3CCCCC3)ccc2N=C1N)C(C)(C)C` (stereo not given): the IC50 in data set [1] is 470 nM; in the data set filed under Homo sapiens, 17000 nM. In addition, the “Max CF response” value with Canis familiaris [3] came out at 62%.
Consider `Br.CN(C(=O)CCCOc1ccc2c(c1)CN(CC(=O)OCC(C)(C)C)C(N)=N2)C1CCCCC1`, for which, in data set [1], the IC50 came out at 35 nM.
With `Br.CC(C)OC(=O)CN1Cc2cc(OCCCC(=O)N(C)C3CCCCC3)ccc2N=C1N`, the IC50 came to 63 nM in [1] and 3400 nM in the data set filed under Homo sapiens. For the same compound, the “Max CF response” value in the data set with Canis familiaris [2] is given as 40%; with Canis familiaris [3] it was 31%.
`Br.CN(C(=O)CCCOc1ccc2c(c1)CN(CC(=O)N1CCCCC1)C(N)=N2)C1CCCCC1` showed a 50% inhibitory concentration (IC50) in [1] of 10 nM.
Regarding `Br.CN(C(=O)CCCOc1ccc2c(c1)CN(CC(=O)N1CCOCC1)C(N)=N2)C1CCCCC1`, the IC50 in data set [1] was determined as 52 nM; in the data set listed under Homo sapiens, 700 nM. Besides, the “Max CF response” value with Canis familiaris [2] was determined as 71%; in the data set on Canis familiaris [3], 70%.
In data set [1], `CN(C(=O)CCCOc1ccc2c(c1)CN1CC(=O)N(COC(=O)C(C)(C)C)C1=N2)C1CCCCC1` showed a half-maximal inhibitory concentration (IC50) of 150 nM. In other words, the sub-micromolar range.
With `Br.CC(OC(=O)CN1Cc2cc(OCCCC(=O)N(C)C3CCCCC3)ccc2N=C1N)c1ccccc1` (stereo not given), the concentration for half-maximal inhibition (IC50) worked out at 8 nM in data set [1] and 150 nM in the data set filed under Homo sapiens. For the same compound, the “Max CF response” value in the data set on Canis familiaris [2] came to 61%; in the data set on Canis familiaris [3] it was 64%.
For `CCOC(=O)C(CCOc1ccc2c(c1)CN1CC(=O)NC1=N2)C(=O)N(C)C1CCCCC1` (stereo not given), the IC50 in data set [1] worked out at 6.1 nM. The “Max CF response” value in the data set on Canis familiaris [2] and with Canis familiaris [6] was 50% in each case.
Consider `CCOC(=O)CN1Cc2cc(OCCCC(=O)N(C)C3CCCCC3)ccc2N=C1NC(C)=O`, for which the “Max CF response” value in the data set on Canis familiaris [7] and in the data set on Canis familiaris [3] was 58% throughout. In addition, the IC50 in data set [1] was 3100 nM; in the data set filed under Homo sapiens it was 100000 nM.
`CN(C(=O)CCCOc1ccc(N)c(CN2CC(=O)NC2=O)c1)C1CCCCC1` showed an IC50 in [1] of 3400 nM. This counts as single-digit micromolar.
Regarding `Br.CCOC(=O)CN1Cc2cc(OCCCC(=O)N(C)C3CCCCC3)ccc2N=C1N`, in [1], the IC50 was 9.3 nM. Further, the entries for the “Max CF response” value in the data set on Canis familiaris [2] and with Canis familiaris [3] were 75% and 62%, respectively.
For `CN(C(=O)CCCOc1ccc2c(c1)CN1CC(=O)N(CN3CCOCC3)C1=N2)C1CCCCC1`, in data set [1], the IC50 came out at 16 nM. Moreover, the “Max CF response” value with Canis familiaris [8] came to 65%; in the data set on Canis familiaris [9], 25%.
Compound `CN(C(=O)C(CCOc1ccc2c(c1)CN1CC(=O)NC1=N2)C(=O)O)C1CCCCC1` (stereo not given) displayed an IC50 in [1] of 5 nM. Besides, the figures for the “Max CF response” value in the data set with Canis familiaris [2] and in the data set with Canis familiaris [6] were 58% and 20%, respectively.
Consider `Br.CN(C(=O)CCCOc1ccc2c(c1)CN(CC(=O)O)C(N)=N2)C1CCCCC1`, for which the “Max CF response” value in the data set on Canis familiaris [4] and in the data set on Canis familiaris [5] was “inactive” throughout. In addition, the IC50 in [1] amounted to 60 nM.
For `CN(C(=O)CCCOc1ccc2c(c1)CN1CC(=O)NC1=N2)C1CCCCC1` [LIXAZINONE], the IC50 in [1] is 6 nM; in the data set filed under Homo sapiens, 50 nM. In addition, the figures for the “Max CF response” value in the data set with Canis familiaris [8] and with Canis familiaris [9] were 71% and 42%, respectively. Also, the figures for the AUC in the data set on Canis familiaris [10] and in the data set with Canis familiaris [11] were 268 ng·h/mL and 257 ng·h/mL, respectively.
Turning to `Br.CN(C(=O)CCCOc1ccc2c(c1)CN(CC(=O)OC1CCCCC1)C(N)=N2)C1CCCCC1`, the IC50 in data set [1] came to 52 nM; in the data set filed under Homo sapiens, 1200 nM. Moreover, in the data set with Canis familiaris [3], the “Max CF response” value is reported as 45%.
For `CN(C(=O)CCCOc1ccc2c(c1)CN(CC(N)=O)C(=O)N2)C1CCCCC1`, the IC50 in data set [1] turned out to be 18500 nM. In other words, the double-digit micromolar range.
On to `Br.CN(C(=O)CCCOc1ccc2c(c1)CN(CC(N)=O)C(N)=N2)C1CCCCC1`, for which the figures for the IC50 (in data set [1]; in the data set filed under Homo sapiens) were 120 nM and 4200 nM, respectively. The “Max CF response” value in the data set with Canis familiaris [2] and with Canis familiaris [3] was 37% throughout.
